Source: ChEMBL document CHEMBL3763115, “Silibinin derivatives as anti-prostate cancer agents: Synthesis and cell-based evaluations” (Eur J Med Chem, 2016)

Columns and labels:
LNCaP [1] = experiment: Antiproliferative activity against human LNCAP cells assessed as reduction in cell viability after 3 days by WST-1 cell proliferation assay; format: functional, cell-based; conditions: 72 h
In short: (§1)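 Cells from ATCC; PC-3 and LNCaP grown in RPMI-1640, DU145 in EMEM, each with 10% FBS and 1% penicillin/streptomycin, 37 °C, 5% CO2. 3,200 cells per well, treated at 5 concentrations for 3 days with 0.25% DMSO as vehicle control. WST-1 reagent added, 3 h at 37 °C, absorbance read at 430 nm. IC50 from linear fit of at least five doses, mean of at least triplicates.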

[2] = Antiproliferative activity against human DU145 cells assessed as reduction in cell viability after 3 days by WST-1 cell proliferation assay; format: functional, cell-based; conditions: DU-145, 72 h; in short: as §1
[3] = Antiproliferative activity against human PC3 cells assessed as reduction in cell viability after 3 days by WST-1 cell proliferation assay; format: functional, cell-based; conditions: PC-3, 72 h; in short: as §1
LNCaP [4] = experiment: Potency index, ratio of silibinin IC50 to compound IC50 for antiproliferative activity against human LNCAP cells; format: functional
In short: (§2)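 Ratio of silibinin IC50 to derivative IC50. Both come from the 3-day WST-1 assay run in parallel (5 doses, absorbance at 430 nm, IC50 from linear fit, at least triplicates).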

[5] = Potency index, ratio of silibinin IC50 to compound IC50 for antiproliferative activity against human DU145 cells; format: functional, DU-145; in short: as §2
[6] = Potency index, ratio of silibinin IC50 to compound IC50 for antiproliferative activity against human PC3 cells; format: functional, PC-3; in short: as §2
[7] = Cell cycle arrest in human PC3 cells assessed as accumulation at G0/G1 phase at 20 uM after 24 hrs by propidium iodide staining based flow cytometry (reference value: 49%); format: functional; conditions: PC-3
In short: (§3)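 PC-3 cells (RPMI-1640, 10% FBS), 200,000 per well, allowed 3 h to attach, then exposed to compound with DMSO as vehicle control. Attached and floating cells collected at 24 and 30 h, fixed in cold 80% ethanol for 30 min at 4 °C, treated with RNase for 30 min at 37 °C, and stained with propidium iodide. DNA content read by flow cytometry within 0.5–1 h.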

[8] = Cell cycle arrest in human PC3 cells assessed as accumulation at S phase at 20 uM after 24 hrs by propidium iodide staining based flow cytometry (reference value: 8%); format: functional; conditions: PC-3; in short: as §3
[9] = Cell cycle arrest in human PC3 cells assessed as accumulation at M phase at 20 uM after 24 hrs by propidium iodide staining based flow cytometry (reference value: 8%); format: functional; conditions: PC-3; in short: as §3
[10] = Cell cycle arrest in human PC3 cells assessed as accumulation at G2 phase at 20 uM after 24 hrs by propidium iodide staining based flow cytometry (reference value: 34%); format: functional; conditions: PC-3; in short: as §3
[11] = Cell cycle arrest in human PC3 cells assessed as accumulation at G0/G1 phase at 20 uM after 30 hrs by propidium iodide staining based flow cytometry (reference value: 55%); format: functional; conditions: PC-3; in short: as §3
[12] = Cell cycle arrest in human PC3 cells assessed as accumulation at S phase at 20 uM after 30 hrs by propidium iodide staining based flow cytometry (reference value: 5%); format: functional; conditions: PC-3; in short: as §3
[13] = Cell cycle arrest in human PC3 cells assessed as accumulation at M phase at 20 uM after 30 hrs by propidium iodide staining based flow cytometry (reference value: 5%); format: functional; conditions: PC-3; in short: as §3
[14] = Cell cycle arrest in human PC3 cells assessed as accumulation at G2 phase at 20 uM after 30 hrs by propidium iodide staining based flow cytometry (reference value: 30%); format: functional; conditions: PC-3; in short: as §3
PC-3 [15] = experiment: Induction of apoptosis in human PC3 cells assessed as viable cells at 10 uM after 16 hrs by F2N12S/Sytox A advanced staining based flow cytometry (reference value: 86%); format: functional; conditions: PC-3, 16 h, read-out: Activity
PC-3 [16] = experiment: Induction of apoptosis in human PC3 cells assessed as viable cells at 20 uM after 16 hrs by F2N12S/Sytox A advanced staining based flow cytometry (reference value: 86%); format: functional; conditions: PC-3, 16 h, read-out: Activity
PC-3 [17] = experiment: Induction of apoptosis in human PC3 cells assessed as viable cells at 30 uM after 16 hrs by F2N12S/Sytox A advanced staining based flow cytometry (reference value: 86%); format: functional; conditions: PC-3, 16 h, read-out: Activity
PC-3 [18] = experiment: Induction of apoptosis in human PC3 cells assessed as viable cells at 40 uM after 16 hrs by F2N12S/Sytox A advanced staining based flow cytometry (reference value: 86%); format: functional; conditions: PC-3, 16 h, read-out: Activity
PC-3 [19] = experiment: Induction of apoptosis in human PC3 cells assessed as viable cells at 50 uM after 16 hrs by F2N12S/Sytox A advanced staining based flow cytometry (reference value: 86%); format: functional; conditions: PC-3, 16 h, read-out: Activity
PC-3 [20] = experiment: Induction of apoptosis in human PC3 cells assessed as apoptotic cells at 10 uM after 16 hrs by F2N12S/Sytox A advanced staining based flow cytometry (reference value: 3%); format: functional
PC-3 [21] = experiment: Induction of apoptosis in human PC3 cells assessed as apoptotic cells at 20 uM after 16 hrs by F2N12S/Sytox A advanced staining based flow cytometry (reference value: 3%); format: functional
PC-3 [22] = experiment: Induction of apoptosis in human PC3 cells assessed as apoptotic cells at 30 uM after 16 hrs by F2N12S/Sytox A advanced staining based flow cytometry (reference value: 3%); format: functional
PC-3 [23] = experiment: Induction of apoptosis in human PC3 cells assessed as apoptotic cells at 40 uM after 16 hrs by F2N12S/Sytox A advanced staining based flow cytometry (reference value: 3%); format: functional
PC-3 [24] = experiment: Induction of apoptosis in human PC3 cells assessed as apoptotic cells at 50 uM after 16 hrs by F2N12S/Sytox A advanced staining based flow cytometry (reference value: 3%); format: functional
PC-3 [25] = experiment: Induction of apoptosis in human PC3 cells assessed as necrotic cells at 10 uM after 16 hrs by F2N12S/Sytox A advanced staining based flow cytometry (reference value: 11%); format: functional
PC-3 [26] = experiment: Induction of apoptosis in human PC3 cells assessed as necrotic cells at 20 uM after 16 hrs by F2N12S/Sytox A advanced staining based flow cytometry (reference value: 11%); format: functional
PC-3 [27] = experiment: Induction of apoptosis in human PC3 cells assessed as necrotic cells at 30 uM after 16 hrs by F2N12S/Sytox A advanced staining based flow cytometry (reference value: 11%); format: functional
PC-3 [28] = experiment: Induction of apoptosis in human PC3 cells assessed as necrotic cells at 40 uM after 16 hrs by F2N12S/Sytox A advanced staining based flow cytometry (reference value: 11%); format: functional
PC-3 [29] = experiment: Induction of apoptosis in human PC3 cells assessed as necrotic cells at 50 uM after 16 hrs by F2N12S/Sytox A advanced staining based flow cytometry (reference value: 11%); format: functional
PC-3 [30] = experiment: Induction of apoptosis in human PC3 cells after 16 hrs by F2N12S/Sytox A advanced staining based flow cytometry; format: functional, cell-based

In the case of `CCOc1cc(O)c2c(=O)c(O)c(-c3ccc4c(c3)OC(c3ccc(O)c(OC)c3)C(CO)O4)oc2c1` (stereo not given), the IC50 (LNCaP [1]) is reported as 2.58 µM, the IC50 [2] is reported as 7.59 µM and the IC50 [3] is reported as 3.25 µM. The “Ratio IC50” value (LNCaP [4]) was 17, the “Ratio IC50” value [5] was 12 and the “Ratio IC50” value [6] was 22. For the same compound, the Activity [7] was 62%, the Activity [8] was 7% and the Activity [9] was 7%. The Activity [10] was 23%, the Activity [11] was 61% and the Activity [12] was 6%. The Activity [13] was 6%, the Activity [14] was 25% and the viability at 10 µM (PC-3 [15]) was 84%. The viability at 20 µM (PC-3 [16]) was 49%, the viability at 30 µM (PC-3 [17]) was 11% and the viability at 40 µM (PC-3 [18]) was 4%. The viability at 50 µM (PC-3 [19]) was 7%, the Activity (PC-3 [20]) was 9% and the Activity (PC-3 [21]) was 38%. It also gave an Activity (PC-3 [22]) of 68%, an Activity (PC-3 [23]) of 71% and an Activity (PC-3 [24]) of 66%. The Activity (PC-3 [25]) was 7%, the Activity (PC-3 [26]) was 13% and the Activity (PC-3 [27]) was 25%. The Activity (PC-3 [28]) was 25%, the Activity (PC-3 [29]) was 27% and the Activity (PC-3 [30]) was “Dose-dependent effect”.
